In data set [1] the test system is Brain. Briefly: Fraction unbound in Wistar rat brain at 10 mg/kg, ip administered as single dose measured at 5 to 720 mins post dose by HPLC-MS/MS analysis. It counts as ADME, organism-based. The conditions noted are these: in vivo. The essentials:
(§1)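 Free fraction in rat plasma and brain tissue was measured in vitro by rapid equilibrium dialysis. Exposure came from male Wistar rats (250-350 g) given a single 10 mg/kg IP dose, as a 5 mg/ml suspension in 85% water, 14% propylene glycol and 1% Tween 80. Three rats per time point (5–720 min); brain analysed by HPLC-MS/MS after solid-phase extraction.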

Data set [2] deals with Brain. Briefly: Unbound AUC in Wistar rat brain at 10 mg/kg, ip administered as single dose measured at 5 to 720 mins post dose by HPLC-MS/MS analysis. It counts as ADME, organism-based. Particulars: in vivo. The essentials:
as §1

Data set [3] in a line: Drug metabolism in human liver microsomes assessed as CYP450 mediated-O-demethylated 7-hydroxy-2-[4-(trideuteriomethoxy)phenyl]-5H-pyrazolo[4,3-c]quinolin-3-one metabolite formation after 60 mins by LC-MS analysis. In kind it is ADME. Particulars: 1 h. The essentials: (§2)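 The 60-min samples from the human or mouse liver microsome incubations (10 µM compound, 0.5 mg/mL protein, NADPH regenerating system, 37 °C, pH 7.4) were run on LC-MS in SIM mode with dual ESI/APCI ionization. The method was calibrated to each component's retention time and mass, and the peak intensities of the parent and O-demethylated metabolites were measured.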

Data set [4] in a line: Drug metabolism in human liver microsomes assessed as CYP450 mediated-O-demethylated 7-hydroxy-2-(4-hydroxyphenyl)-2H-pyrazolo[4,3-c]quinolin-3(5H)-one metabolite formation after 60 mins by LC-MS analysis. It counts as ADME. Particulars: 1 h. The essentials:
as §2

Data set [5] deals with Rattus norvegicus. Briefly: Toxicity in Wistar rat assessed as total distance traveled at 10 mg/kg, ip administered for 45 mins by cued water-maze method (reference value: 8.04 +/- 1.16 meter). The conditions noted are these: in vivo, 0.75 h. In kind it is organism-based.
The test system of a further data set is Mus musculus. Briefly: Neurotoxicity in Swiss Webster mouse assessed as induction of motor impairment at 55 mg/kg administered via oral gavage measured after 10 to 60 mins by rotarod method. It counts as toxicity, organism-based. The conditions noted are these: in vivo.
For data set [6], the system named is Rattus norvegicus. Briefly: Hyperlocomotor activity in Wistar rat assessed as total distance travelled at 10 mg/kg, ip after 60 mins. It counts as ADME, organism-based. The conditions noted are these: in vivo, 1 h.
Data set [7] can be described thus: Drug metabolism in mouse liver microsomes assessed as CYP450 mediated-O-demethylated 2-(4-hydroxyphenyl)-7-methoxy-2H-pyrazolo[4,3-c]quinolin-3(5H)-one metabolite formation after 60 mins by LC-MS analysis. It counts as ADME. Particulars: 1 h. The essentials:
as §2

In a further data set the test system is HEK-293T. Briefly: Cytotoxicity against HEK293T cells assessed as reduction in cell viability up to 400 uM after 48 hrs by CellTiter-Glo assay. It counts as cell-based. The conditions noted are these: human. The method in brief: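 HEK293T and HepG2 cells grown in high-glucose DMEM with non-essential amino acids, 10 mM HEPES, penicillin/streptomycin and 10% heat-inactivated FBS. Cells were harvested with trypsin and plated; compound was pin-transferred 3 h later. Incubation was 48 h, then CellTiter-Glo luminescence was read. Controls were DMSO (negative) and a cytotoxic aminoketone (positive). Quadruplicates, three independent runs, normalized to controls, nonlinear regression.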

For data set [8], the system named is Rattus norvegicus. Briefly: Toxicity in Wistar rat assessed as average swim speed at 10 mg/kg, ip administered for 45 mins by cued water-maze apparatus method (reference value: 0.21 +/- 0.01 meter/s). In kind it is organism-based. Particulars: in vivo, 0.75 h.
Data set [9] is described as follows: Drug metabolism in mouse liver microsomes assessed as CYP450 mediated-O-demethylated 7-hydroxy-2-(4-hydroxyphenyl)-2H-pyrazolo[4,3-c]quinolin-3(5H)-one metabolite formation after 60 mins by LC-MS analysis. In kind it is ADME. Particulars: 1 h. The essentials:
as §2

The nature of data set [10]: Drug metabolism in mouse liver microsomes assessed as CYP450 mediated-O-demethylated 7-hydroxy-2-[4-(trideuteriomethoxy)phenyl]-5H-pyrazolo[4,3-c]quinolin-3-one metabolite formation after 60 mins by LC-MS analysis. It counts as ADME. The conditions noted are these: 1 h. The method in brief: as §2
Data set [11] addresses GABA A receptor alpha-4/beta-3/gamma-2 (Homo sapiens) (UniProt P18507+P28472+P48169). Briefly: Positive allosteric modulation of GABA-A receptor alpha4beta3gamma2 (unknown origin) expressed in Xenopus laevis oocytes assessed as potentiation of EC3 GABA induced currents up to 1 uM at -60 mV holding potential by electrophysiological method relative to GABA. In kind it is cell-based. The essentials: (§3)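 Stage 5–6 defolliculated Xenopus oocytes were injected with 2.5 ng total mRNA per oocyte: α1, α2, α3 or α5 with β3 and γ2 at 1:1:5, and α4 or α6 with β3 and γ2 at 3:1:5. Oocytes were kept ≥36 h at 18 °C in NDE medium before recording. Compounds were co-applied with GABA titrated to EC3-5 for each oocyte. Curves were fitted with the Hill equation; mean ± SEM from ≥3 oocytes across two batches.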

The target in data set [12] is GABA-A receptor; alpha-5/beta-3/gamma-2 (Homo sapiens) (UniProt P18507+P28472+P31644). Briefly: Positive allosteric modulation of GABA-A receptor alpha5beta3gamma2 (unknown origin) expressed in Xenopus laevis oocytes assessed as potentiation of EC3 GABA induced currents up to 1 uM at -60 mV holding potential by electrophysiological method relative to GABA. In kind it is cell-based. The essentials:
as §3

Data set [13] concerns the target D(1B) dopamine receptor (Homo sapiens) (UniProt P21918). Briefly: Displacement of [3H]-[…] from human recombinant dopamine D5 receptor expressed in HEK293 cells at 10 uM after 60 to 90 mins by scintillation counting. In kind it is cell-based. The essentials:
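Primary single-concentration radioligand displacement screen run by the NIMH Psychoactive Drug Screening Program across a 46-target panel that includes hERG. The read-out is percent inhibition of specific radioligand binding. Any compound displacing more than 50% of radioligand went on to secondary binding assays to determine Ki.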

Data set [14] addresses GABA-A receptor; alpha-3/beta-3/gamma-2 (Homo sapiens) (UniProt P18507+P28472+P34903). Briefly: Positive allosteric modulation of GABA-A receptor alpha3beta3gamma2 (unknown origin) expressed in Xenopus laevis oocytes assessed as potentiation of EC3 GABA induced currents up to 1 uM at -60 mV holding potential by electrophysiological method relative to GABA. It counts as cell-based. The method in brief: as §3

A short description of data set [15]: Aqueous solubility of the compound in DI water at pH 7 after 2 hrs by LC-MS analysis. In kind it is physicochemical. Particulars: buffer, pH 7, 2 h. The method in brief: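 10 mg compound dissolved in 2 mL DMAC; 10 μL of this added to 2 mL DI water (pH 7, sonicated) or 2 mL 0.01 M aq HCl (pH 2), held 2 h at 37 °C. Filtered through 0.45 micron filter, then quantified by LC-MS in SIM mode against calibration curves of standards in DMAC (n = 5); n=3.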

Data set [16] has as its target 5-hydroxytryptamine receptor 7 (Homo sapiens) (UniProt P34969). Briefly: Displacement of [3H]-LSD from human recombinant 5HT7 receptor expressed in HEK293 cells at 10 uM after 60 to 90 mins by scintillation counting. It counts as cell-based.
Data set [17] has as its target Mu-type opioid receptor (Homo sapiens) (UniProt P35372). Briefly: Displacement of [3H]-DAMGO from human recombinant MOR expressed in HEK293 cells at 10 uM after 60 to 90 mins by scintillation counting. It counts as cell-based.

Converted amounts (≈) assume the structure as drawn. The source made the active and inactive calls. The rule behind the calls is not given here.

Chain of Mu-type opioid receptor (Homo sapiens) (P35372 whole entry): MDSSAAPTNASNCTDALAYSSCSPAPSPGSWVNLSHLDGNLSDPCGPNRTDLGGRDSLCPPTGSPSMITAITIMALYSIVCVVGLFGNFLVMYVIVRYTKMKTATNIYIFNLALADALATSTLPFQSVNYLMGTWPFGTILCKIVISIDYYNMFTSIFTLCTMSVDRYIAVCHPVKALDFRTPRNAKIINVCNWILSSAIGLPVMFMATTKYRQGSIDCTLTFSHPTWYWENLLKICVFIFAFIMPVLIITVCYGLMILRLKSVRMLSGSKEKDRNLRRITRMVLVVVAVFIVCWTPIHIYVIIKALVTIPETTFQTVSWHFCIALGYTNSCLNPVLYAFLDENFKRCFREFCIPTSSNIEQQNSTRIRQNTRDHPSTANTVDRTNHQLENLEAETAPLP
Chain of D(1B) dopamine receptor (Homo sapiens) (P21918 whole entry): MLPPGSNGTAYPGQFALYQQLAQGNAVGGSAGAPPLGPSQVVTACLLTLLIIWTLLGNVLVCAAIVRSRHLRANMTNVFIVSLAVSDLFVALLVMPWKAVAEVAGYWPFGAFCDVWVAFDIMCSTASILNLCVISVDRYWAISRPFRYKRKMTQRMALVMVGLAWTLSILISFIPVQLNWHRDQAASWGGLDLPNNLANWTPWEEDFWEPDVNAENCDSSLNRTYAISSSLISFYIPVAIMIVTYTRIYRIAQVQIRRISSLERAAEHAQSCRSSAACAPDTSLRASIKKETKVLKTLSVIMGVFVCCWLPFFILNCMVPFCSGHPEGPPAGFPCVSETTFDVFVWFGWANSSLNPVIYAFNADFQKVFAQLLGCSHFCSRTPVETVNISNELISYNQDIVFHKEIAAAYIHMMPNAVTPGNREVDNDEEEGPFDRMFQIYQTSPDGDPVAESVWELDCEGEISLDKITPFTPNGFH
Chain of 5-hydroxytryptamine receptor 7 (Homo sapiens) (P34969 whole entry): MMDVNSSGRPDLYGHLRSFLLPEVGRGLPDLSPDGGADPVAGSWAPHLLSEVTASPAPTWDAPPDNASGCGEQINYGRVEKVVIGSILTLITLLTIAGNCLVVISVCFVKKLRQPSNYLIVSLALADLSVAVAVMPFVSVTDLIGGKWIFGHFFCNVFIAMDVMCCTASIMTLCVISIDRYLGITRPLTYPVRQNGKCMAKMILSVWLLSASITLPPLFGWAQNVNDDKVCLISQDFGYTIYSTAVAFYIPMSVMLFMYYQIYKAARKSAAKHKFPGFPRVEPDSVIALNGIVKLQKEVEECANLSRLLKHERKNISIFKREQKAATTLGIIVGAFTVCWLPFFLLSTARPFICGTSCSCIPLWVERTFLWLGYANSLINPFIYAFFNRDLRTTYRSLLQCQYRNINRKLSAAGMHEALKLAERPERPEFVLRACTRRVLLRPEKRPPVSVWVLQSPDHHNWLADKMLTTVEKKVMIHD

For the compound `[2H]C([2H])([2H])Oc1ccc(-n2nc3c4ccc(OC)cc4[nH]cc-3c2=O)cc1`, the Fu in the data set with Brain [1] amounted to 0.194. Besides, the fAUC in the data set on Brain [2] came out at 651.72 ng·h/g. For the same compound, the Drug metabolism result in data set [3], in data set [4], in data set [7], in [9] and in [10] was “Metabolite_Detected” each time. For the same compound, the Activity is 11.01 m with Rattus norvegicus [5]; “Non-Toxic” in the data set on Mus musculus; “Toxic” in the data set on Rattus norvegicus [6]; “Non-Toxic” with HEK-293T; 0.2 meter/s in the data set on Rattus norvegicus [8].

Take `COc1ccc(-n2nc3c4ccc(OC)cc4[nH]cc-3c2=O)cc1`: the Activity in data set [11], in data set [12] and in [14] was below 0% in each case. Moreover, the inhibition result in data set [13], in data set [16] and in [17] was “Active” each time. The solubility in [15] turned out to be 24.3 µM (≈ 7.81 µg/mL).

The values are drawn from ChEMBL document CHEMBL4033790, “Design and Synthesis of Novel Deuterated Ligands Functionally Selective for the γ-Aminobutyric Acid Type A Receptor (GABAAR) α6 Subtype with Improved Metabolic Stability and Enhanced Bioavailability” (J Med Chem, 2018).
